Results on 15 compounds are retold here after ChEMBL document CHEMBL1131119, “N'-Phenylindol-3-ylglyoxylohydrazide derivatives: synthesis, structure-activity relationships, molecular modeling studies, and pharmacological action on brain benzodiazepine receptors” (J Med Chem, 1998).

Assay [1] concerns the target GABA-A receptor; anion channel (Bos taurus) (UniProt P10063+P08220+P20237+P08219+P10064+P22300). The note with it: Brain membranes, at 0.5 µM.
Assay [2] addresses GABA-A receptor; anion channel. Nature of the assay: Inhibition of [3H]-Ro- 15-1788 binding to GABA-A benzodiazepine receptor of bovine brain membranes. In kind it is cell membranes, Bos taurus. A digest of the protocol:
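Bovine cerebral cortex membranes, freeze–thawed and washed in 50 mM Tris-citrate pH 7.4; competition against [3H]Ro 15-1788 by filtration. […] Ki as mean ± SEM of three determinations.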

Assay [3] concerns Mus musculus. Nature of the assay: Antagonistic effect against PTZ (80 mg/kg, sc) convulsant action in mice. In kind it is functional.
The test system of assay [4] is Mus musculus. Description: Convulsant effect in mice following subconvulsant PTZ(40 mg/kg, sc) dose, ineffective to 250 mg/kg. The class given is functional, organism-based. On the set-up: dose 250 mg/kg.
Assay [5] concerns Mus musculus. Nature of the assay: Antagonistic effect against the anticonvulsant Diazepam (2.5 mg/kg, ip) effect in mice after PTZ (80 mg/kg, sc) dose. The class given is functional.
In assay [6] the test system is Mus musculus. Description: Antagonistic effect against the anticonvulsant Diazepam (2.5 mg/kg, ip) effect in mice after PTZ (80mg/kg, sc) dose, ineffective to 250 mg/kg. In kind it is functional, organism-based. On the set-up: dose 250 mg/kg.
The subject of assay [7] is Mus musculus. Description: Antagonistic effect against PTZ (80 mg/kg, sc) convulsant action in mice (ineffective). In kind it is functional, organism-based. The method, boiled down:
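Groups of 10 mice received graded ip doses (up to 250 mg/kg), suspended in 20% dilute Emulphor (1:1 w/w with ethanol)–80% saline, or vehicle alone. PTZ 80 mg/kg sc followed 30 min later. ED50 was the dose protecting 50% of mice from convulsions. Values are means of at least three determinations.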

In assay [8] the test system is Mus musculus. Nature of the assay: Convulsant effect in mice following subconvulsant PTZ(40 mg/kg, sc) dose. The class given is functional. A digest of the protocol: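 Groups of 10 mice were given graded ip doses (up to 250 mg/kg) in 20% dilute Emulphor–80% saline, or vehicle alone. A subconvulsant dose of PTZ (40 mg/kg sc) followed 30 min later. ED50 was the dose inducing convulsions in 50% of mice. Values are means of at least three determinations.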

Broadly, the Ki is the equilibrium dissociation constant of an inhibitor or competing ligand from its target. Lower therefore signals a stronger hold on the target. Usually ED50 stands for the midpoint of the dose-response relation.

Activity calls are given as the source filed them. No cut-off for these calls is given here.

Regarding `O=C(NNc1ccccc1)C(=O)c1c[nH]c2ccccc12`, the Clonazepam in assay [1] was 20%. Besides, in assay [2], the Ki was determined as 203 nM.

With `Cc1cccc(NNC(=O)C(=O)c2c[nH]c3ccccc23)c1`, the Clonazepam in assay [1] stood at 20%. In assay [2], this compound had a Ki of 510 nM.

Consider `CN1C(=O)CN=C(c2ccccc2)c2cc(Cl)ccc21` [DIAZEPAM], for which, in the assay on Mus musculus [3], the ED50 stood at 0.4 mg/kg.

As for `CCOC(=O)c1ncn2c1CN(C)C(=O)c1cc(F)ccc1-2` [FLUMAZENIL], the Proconvulsant action entry in the assay on Mus musculus [4] was “inactive”. The Diazepam antagonism in the assay on Mus musculus [5] was 0.3.

In turn, `CN(NC(=O)C(=O)c1c[nH]c2ccc([N+](=O)[O-])cc12)c1ccccc1` had a Clonazepam in assay [1] of 53%. The affinity in assay [2] corresponds to a Ki of 2400 nM. Besides, the Diazepam antagonism result with Mus musculus [6] was “inactive”. The compound also gave a 50% effective dose (ED50) in the assay on Mus musculus [3] of 25 mg/kg. Besides, in the assay with Mus musculus [4], the Proconvulsant action entry is “inactive”.

`O=C(NNc1ccc(Cl)cc1)C(=O)c1c[nH]c2ccccc12` registered a Clonazepam in assay [1] of 16%. The Ki in assay [2] is 62 nM. The Diazepam antagonism entry in the assay with Mus musculus [6] is “inactive”. In the assay with Mus musculus [3], the ED50 came out at 25 mg/kg. In addition, in the assay with Mus musculus [4], the Proconvulsant action entry is “inactive”.

Compound `Cn1cc(C(=O)C(=O)NNc2ccc([N+](=O)[O-])cc2)c2ccccc21` yielded a Ki in assay [2] of 455 nM.

With `COc1ccc(NNC(=O)C(=O)c2c[nH]c3ccccc23)cc1`, the Clonazepam in assay [1] is 17%. For the same compound, the Ki in assay [2] amounted to 430 nM.

In assay [2], `Cn1cc(C(=O)C(=O)NNc2ccccc2)c2ccccc21` gave a Ki of 1200 nM.

Consider `O=C(NNc1ccc([N+](=O)[O-])cc1)C(=O)c1c[nH]c2ccccc12`, for which the Clonazepam in assay [1] is 20%. Besides, in assay [2], the Ki came to 11 nM. Further, the Diazepam antagonism result in the assay with Mus musculus [6] was “inactive”. This compound gave an ED50 in the assay on Mus musculus [3] of 10 mg/kg. Also, the Proconvulsant action result in the assay on Mus musculus [4] was “inactive”.

Turning to `Cc1ccc(NNC(=O)C(=O)c2c[nH]c3ccccc23)cc1`, the Clonazepam in assay [1] stood at 9%. The compound also gave a Ki in assay [2] of 290 nM.

As for `COC(=O)c1cc2c(cn1)[nH]c1ccccc12` [BETA-CCM], in the assay on Mus musculus [7], the ED50 entry is “inactive”. Besides, in the assay on Mus musculus [5], the Diazepam antagonism was determined as 0.02. The compound further had a Proconvulsant action in the assay on Mus musculus [8] of 19.4.

In assay [1], `O=C(NNc1ccc(F)cc1)C(=O)c1c[nH]c2ccccc12` had a Clonazepam of 18%. Also, affinity in assay [2] was put at a Ki of 57 nM. In addition, the Diazepam antagonism result in the assay on Mus musculus [6] was “inactive”. The compound further returned an ED50 in the assay with Mus musculus [3] of 60 mg/kg. Also, the Proconvulsant action entry in the assay with Mus musculus [4] is “inactive”.

`O=C1CN=C(c2ccccc2Cl)c2cc([N+](=O)[O-])ccc2N1`: in assay [1], the Clonazepam is 100%.

Turning to `O=C(NNc1ccc(O)cc1)C(=O)c1c[nH]c2ccccc12`, the inhibition constant (Ki) in assay [2] was found to be 3400 nM.
